Test results from ChEMBL document CHEMBL4371016, “Proline- and Arginine-Rich Peptides as Flexible Allosteric Modulators of Human Proteasome Activity” (J Med Chem, 2019).
Activity calls are given as the source filed them. No cut-off for these calls is given here. Residues, ends and D or L forms follow the SMILES beside them.

How the values were obtained:
[1] = target: T1, Proteasome Macropain subunit MB1 (Homo sapiens) (UniProt P28074); assay: Positive allosteric modulation of 1 uM Rpt5-activated human erythrocytes 20S proteasome chymotrypsin like activity up to 10 uM using Suc-LLVY-AMC as substrate measured every 1 min up to 60 mins by fluorescence assay
T1 sequence (whole entry): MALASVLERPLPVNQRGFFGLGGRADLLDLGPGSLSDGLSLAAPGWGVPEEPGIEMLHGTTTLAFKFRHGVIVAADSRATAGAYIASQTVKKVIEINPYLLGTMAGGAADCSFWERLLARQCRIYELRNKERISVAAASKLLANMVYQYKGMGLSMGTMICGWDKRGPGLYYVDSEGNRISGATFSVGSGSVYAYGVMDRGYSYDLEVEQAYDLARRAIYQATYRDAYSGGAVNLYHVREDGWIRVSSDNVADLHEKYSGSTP

[2] = target: T1, Proteasome Macropain subunit MB1 (Homo sapiens); assay: Negative allosteric modulation of 10 uM Rpt5-activated human erythrocytes 20S proteasome chymotrypsin like activity up to 10 uM using Suc-LLVY-AMC as substrate measured every 1 min up to 60 mins by fluorescence assay
[3] = target: T1, Proteasome Macropain subunit MB1 (Homo sapiens); assay: Positive allosteric modulation of latent human erythrocytes 20S proteasome chymotrypsin like activity at 25 uM using Suc-LLVY-AMC as substrate measured every 2 mins up to 60 mins by fluorescence assay relative to control
[4] = target: T1, Proteasome Macropain subunit MB1 (Homo sapiens); assay: Positive allosteric modulation of latent human erythrocytes 20S proteasome chymotrypsin like activity using LFP as substrate measured every 2 mins up to 60 mins by fluorescence assay
[5] = target: T1, Proteasome Macropain subunit MB1 (Homo sapiens); assay: Positive allosteric modulation of latent human erythrocytes 20S proteasome chymotrypsin like activity at 25 uM using LFP as substrate measured every 2 mins up to 60 mins by fluorescence assay relative to control
[6] = target: T1, Proteasome Macropain subunit MB1 (Homo sapiens); assay: Negative allosteric modulation of SDS-activated human erythrocytes 20S proteasome chymotrypsin like activity up to 10 uM using LFP as substrate measured every 2 mins up to 60 mins by fluorescence assay
[7] = target: T2, 20S proteasome (Homo sapiens) (UniProt P49721+P20618+P28074+P28062+P28065+P28072+P25786+P25787+P25788+P25789+P28066+P60900+O14818+Q8TAA3+P40306+A5LHX3+P49720+P28070+Q99436); assay: Negative allosteric modulation of SDS-activated human erythrocytes 20S proteasome assessed as reduction in human alpha-synuclein degradation at 1 uM after 1 hr by SDS-PAGE analysis
Procedure, shortened: (§1)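 Human α-synuclein or yeast enolase digested by human 20S activated with 0.01% SDS (20S:substrate 1:100 pmol α-syn, 1:10 pmol enolase) in 20 mM HEPES pH 7.4 at 37 °C for 1 h (α-syn) or 4 h (enolase). DMSO at or below 0.05%. SDS–PAGE (12% or 10%) with Coomassie staining; remaining substrate densitometry as percent of control; at least three experiments, mean ± SEM.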

[8] = target: T1, Proteasome Macropain subunit MB1 (Homo sapiens); assay: Stimulation of 20S proteasome chymotrypsin like activity in human primary fibroblasts at 10 uM preincubated for 24 hrs followed by Suc-LLVY-AMC substrate addition and measured at 2 mins interval up to 60 mins by fluorescence assay relative to control
Procedure, shortened: (§2)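 Fibroblasts (GM04390, 3% O2, 37 °C) exposed to 0.1–20 μM peptide or DMSO for 24 h after Optimem switch. Cells scraped, lysed in 50 mM Tris/HCl pH 7.4, 5 mM MgCl2, 1 mM DTT by mechanical lysis and freeze fractionation. Bradford-normalised lysate (1 μg in 100 μL) incubated with 50 μM Suc-LLVY-AMC; fluorescence ex 370/em 460 nm.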

[9] = target: T1, Proteasome Macropain subunit MB1 (Homo sapiens); assay: Stimulation of 20S proteasome chymotrypsin like activity in human primary fibroblasts preincubated for 24 hrs followed by Suc-LLVY-AMC substrate addition and measured at 2 mins interval up to 60 mins by fluorescence assay; procedure, shortened: as §2
[10] = target: T2, 20S proteasome (Homo sapiens); assay: Effect on alpha-face conformations of latent human erythrocytes 20S proteasome assessed as open state conformation at 1 uM by atomic force microscopic method (reference value: 7%)
[11] = target: T2, 20S proteasome (Homo sapiens); assay: Effect on alpha-face conformations of latent human erythrocytes 20S proteasome assessed as intermediate state conformation at 1 uM by atomic force microscopic method (reference value: 22%)
[12] = target: T2, 20S proteasome (Homo sapiens); assay: Positive allosteric modulation of SDS-activated human erythrocytes 20S proteasome assessed as increase in yeast enolase degradation at 10 uM after 4 hr by SDS-PAGE analysis
[13] = target: T2, 20S proteasome (Homo sapiens); assay: Positive allosteric modulation of SDS-activated human erythrocytes 20S proteasome assessed as increase in human alpha-synuclein degradation at 10 uM after 1 hr by SDS-PAGE analysis
[14] = target: T3, Proteasome component C5 (Homo sapiens) (UniProt P20618); assay: Positive allosteric modulation of latent human erythrocytes 20S proteasome caspase like activity at 10 uM measured every 1 min up to 60 mins by fluorescence assay relative to control
T3 sequence (whole entry): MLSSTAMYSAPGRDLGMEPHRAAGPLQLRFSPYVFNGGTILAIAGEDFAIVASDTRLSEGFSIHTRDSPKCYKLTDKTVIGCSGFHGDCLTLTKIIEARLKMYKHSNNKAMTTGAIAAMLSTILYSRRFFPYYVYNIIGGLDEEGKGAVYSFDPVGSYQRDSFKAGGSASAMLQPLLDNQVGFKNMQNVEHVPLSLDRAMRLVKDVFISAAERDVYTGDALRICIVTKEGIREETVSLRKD

[15] = target: T2, 20S proteasome (Homo sapiens); assay: Positive allosteric modulation of SDS-activated human erythrocytes 20S proteasome assessed as increase in yeast enolase degradation at 1 uM after 4 hr by SDS-PAGE analysis relative to control
[16] = target: Proteasome subunit beta type-6 (Homo sapiens) (UniProt P28072); assay: Positive allosteric modulation of latent human erythrocytes 20S proteasome caspase like activity at 10 uM using Z-LLE-AMC as substrate measured every 1 min up to 60 mins by fluorescence assay relative to control
[17] = target: T1, Proteasome Macropain subunit MB1 (Homo sapiens); assay: Negative allosteric modulation of SDS-activated human erythrocytes 20S proteasome chymotrypsin like activity using Suc-LLVY-AMC as substrate measured every 2 mins up to 60 mins by fluorescence assay
Procedure, shortened: (§3)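 1.4 nM CP (0.001 mg/mL) in 50 mM Tris-HCl pH 8.0, activated with 0.005% SDS where stated, otherwise latent. Suc-LLVY-AMC at 100 μM final. AMC fluorescence read every 2 min up to 60 min at 37 °C. Activity relative to DMSO-treated enzyme, from at least three independent replicates. Peptide stocks 10 mM in DMSO.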

[18] = target: T1, Proteasome Macropain subunit MB1 (Homo sapiens); assay: Positive allosteric modulation of latent human erythrocytes 20S proteasome chymotrypsin like activity up to 10 uM using LFP as substrate measured every 2 mins up to 60 mins by fluorescence assay
[19] = target: T1, Proteasome Macropain subunit MB1 (Homo sapiens); assay: Positive allosteric modulation of latent human erythrocytes 20S proteasome chymotrypsin like activity up to 10 uM using Suc-LLVY-AMC as substrate measured every 2 mins up to 60 mins by fluorescence assay; procedure, shortened: as §3
[20] = target: T2, 20S proteasome (Homo sapiens); assay: Negative allosteric modulation of SDS-activated human erythrocytes 20S proteasome assessed as reduction in human alpha-synuclein degradation at 10 uM after 1 hr by SDS-PAGE analysis; procedure, shortened: as §1
[21] = target: T2, 20S proteasome (Homo sapiens); assay: Effect on alpha-face conformations of latent human erythrocytes 20S proteasome assessed as open state conformation at 10 uM by atomic force microscopic method (reference value: 7%)
[22] = target: T2, 20S proteasome (Homo sapiens); assay: Effect on alpha-face conformations of latent human erythrocytes 20S proteasome assessed as intermediate state conformation at 10 uM by atomic force microscopic method (reference value: 22%)
[23] = target: T2, 20S proteasome (Homo sapiens); assay: Effect on alpha-face conformations of latent human erythrocytes 20S proteasome assessed as closed state conformation at 1 uM by atomic force microscopic method (reference value: 70%)
[24] = target: T2, 20S proteasome (Homo sapiens); assay: Effect on alpha-face conformations of latent human erythrocytes 20S proteasome assessed as closed state conformation at 10 uM by atomic force microscopic method (reference value: 70%)
[25] = target: T2, 20S proteasome (Homo sapiens); assay: Negative allosteric modulation of SDS-activated human erythrocytes 20S proteasome assessed as reduction in yeast enolase degradation at 1 uM after 4 hr by SDS-PAGE analysis
[26] = target: T2, 20S proteasome (Homo sapiens); assay: Negative allosteric modulation of SDS-activated human erythrocytes 20S proteasome assessed as reduction in yeast enolase degradation at 10 uM after 4 hr by SDS-PAGE analysis
[27] = target: T1, Proteasome Macropain subunit MB1 (Homo sapiens); assay: Positive allosteric modulation of latent human erythrocytes 20S proteasome chymotrypsin like activity up to 10 uM using LFP as substrate measured every 2 mins up to 60 mins by fluorescence assay
[28] = target: Proteasome Macropain subunit (Homo sapiens) (UniProt P49721); assay: Negative allosteric modulation of SDS-activated human erythrocytes 20S proteasome trypsin like activity at 10 uM using Boc-LRR-AMC as substrate measured every 2 mins up to 60 mins by fluorescence assay
[29] = target: T3, Proteasome component C5 (Homo sapiens); assay: Negative allosteric modulation of SDS-activated human erythrocytes 20S proteasome caspase like activity at lower concentration using Z-LLE-AMC as substrate measured every 2 mins up to 60 mins by fluorescence assay
[30] = target: T1, Proteasome Macropain subunit MB1 (Homo sapiens); assay: Positive allosteric modulation of latent human erythrocytes 20S proteasome chymotrypsin like activity at 5 uM using Suc-LLVY-AMC as substrate measured every 2 mins up to 60 mins by fluorescence assay relative to control

Sequence of Proteasome Macropain subunit (Homo sapiens) (P49721 whole entry): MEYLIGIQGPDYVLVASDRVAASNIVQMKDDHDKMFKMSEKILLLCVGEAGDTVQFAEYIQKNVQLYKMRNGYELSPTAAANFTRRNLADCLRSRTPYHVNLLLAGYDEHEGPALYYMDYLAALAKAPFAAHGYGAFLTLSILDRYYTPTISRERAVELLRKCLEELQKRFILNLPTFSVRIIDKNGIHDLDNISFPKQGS
Sequence of Proteasome subunit beta type-6 (Homo sapiens) (P28072 whole entry, looked up): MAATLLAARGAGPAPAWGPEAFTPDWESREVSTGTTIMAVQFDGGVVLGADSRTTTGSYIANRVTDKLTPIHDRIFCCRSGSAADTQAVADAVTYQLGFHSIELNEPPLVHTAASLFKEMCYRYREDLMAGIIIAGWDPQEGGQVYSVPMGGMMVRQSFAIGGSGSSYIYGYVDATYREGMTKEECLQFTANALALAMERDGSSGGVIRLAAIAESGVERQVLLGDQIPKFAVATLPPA

Compound	Activity [6]	Activity [7]	Activity [10]	Activity [18]	Activity [20]	Activity [25]	Activity [26]	Activity [27]	Activity [28]	Activity [29]	other results
C[C@H](NC(=O)[C@H](Cc1ccc(O)cc1)NC(=O)[C@H](Cc1ccc(O)cc1)NC(=O)[C@@H]1CCCN1C(=O)[C@@H]1CCCN1C(=O)[C@@H]1CCCN1C(=O)[C@@H]1CCCN1C(=O)[C@H](CCCNC(=N)N)NC(=O)[C@H](CCCNC(=N)N)NC(=O)[C@@H](N)CCCNC(=N)N)C(=O)O (H-RRRPPPPYYA-OH)	inactive	inactive	18%	–	–	–	–	–	–	–	fold change (FC) [1]: 2; Activity [2]: inactive; fold change (FC) [3]: < 7; Activity [4]: Dose-dependent effect; fold change (FC) [5]: 14; fold change (FC) [8]: 3; Activity [9]: Dose-dependent effect; Activity [11]: 36%; Activity [12]: Active; Activity [13]: Active; fold change (FC) [14]: 5 to 7; fold change (FC) [15]: > 2; fold change (FC) [16]: 5 to 7
CC(C)C[C@H](NC(=O)[C@H](Cc1ccc(O)cc1)NC(=O)[C@@H]1CCCN1C(=O)[C@@H]1CCCN1C(=O)[C@H](CCCNC(=N)N)NC(=O)[C@@H]1CCCN1C(=O)[C@H](CCCNC(=N)N)NC(=O)[C@H](CCCNC(=N)N)NC(=O)[C@@H](N)CCCNC(=N)N)C(=O)N1CCC[C@H]1C(=O)N[C@@H](CCCNC(=N)N)C(=O)N[C@@H](Cc1c[nH]c2ccccc12)C(=O)NCC(=O)O (H-RRRPRPPYLPRWG-OH)	Active	Active	< 3%	inactive	Active	Active	Active	inactive	Active	Active	Activity [17]: Dose-dependent effect; Activity [19]: inactive; Activity [21]: 18%; Activity [22]: 25%; Activity [23]: 73%; Activity [24]: 57%
CC(C)C[C@H](NC(=O)[C@H](Cc1ccc(O)cc1)NC(=O)[C@H](CCCNC(=N)N)NC(=O)[C@H](CCCNC(=N)N)NC(=O)[C@@H](N)CCCNC(=N)N)C(=O)N1CCC[C@H]1C(=O)N[C@@H](CCCNC(=N)N)C(=O)N[C@@H](Cc1c[nH]c2ccccc12)C(=O)NCC(N)=O (H-RRRYLPRWG-NH2)	Active	–	–	inactive	Active	inactive	inactive	inactive	Active	Active	fold change (FC) [30]: 2
